Compound activity as filed in PubChem BioAssay.
VIM-2 inhibitor: inhibitors of Pseudomonas aeruginosa VIM-2 metallo-beta-lactamase; hit rate 0.89% among 290,000; inhibition, % at 5.6 µM; purified VIM-2, nitrocefin hydrolysis, epi-absorbance fluorescence;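 active = inhibition above the mean of all tested compounds plus 3 SD, cutoff set per screening run, cut at about 7.5% in these data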;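 note: red hydrolysis product quenches plate fluorescence so inhibitors raise well fluorescence; 0% = enzyme with DMSO and 100% = DMSO without enzyme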
dFosB act: mouse delta FosB homodimer activation | P13346 | purified delta FosB, TAMRA-CDK5 oligo fluorescence polarization; percent of positive-control signal above neutral wells | activation, % at 25 µM | hit rate 0.99% among 340,000;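 active = mean activation above about 17%, with every replicate also reaching it, limit read from the data, passing the limit was not always enough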
HTR2A ag: agonists of mouse serotonin 5-HT2A receptor (HTR2A); P35363; CHO-K1 mHTR2A beta-arrestin complementation, luminescence; percent of 30 µM serotonin response; activation, % at 7.6 µM; hit rate 0.66% among 360,000; AID 624169;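 active = activation above a run cutoff, the mean activation of all tested compounds plus 3 SD, cut at about 14% in these data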;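 note: 0% = plate median of compound wells and 100% = 30 µM serotonin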
Target sequence (P35363 whole entry, looked up): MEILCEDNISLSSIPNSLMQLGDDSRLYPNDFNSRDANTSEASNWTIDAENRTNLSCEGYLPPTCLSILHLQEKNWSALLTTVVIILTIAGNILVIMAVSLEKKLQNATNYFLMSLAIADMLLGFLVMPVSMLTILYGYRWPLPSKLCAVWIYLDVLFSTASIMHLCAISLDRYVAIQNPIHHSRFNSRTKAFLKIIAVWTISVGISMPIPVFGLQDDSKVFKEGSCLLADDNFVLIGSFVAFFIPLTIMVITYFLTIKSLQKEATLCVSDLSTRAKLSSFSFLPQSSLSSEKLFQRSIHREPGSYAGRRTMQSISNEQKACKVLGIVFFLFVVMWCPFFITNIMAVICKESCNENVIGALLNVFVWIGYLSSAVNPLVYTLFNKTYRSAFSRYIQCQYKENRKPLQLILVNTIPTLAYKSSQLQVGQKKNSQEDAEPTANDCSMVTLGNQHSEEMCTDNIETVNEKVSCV
IMP-1 inhibitor: inhibitors of Pseudomonas aeruginosa IMP-1 metallo-beta-lactamase | purified IMP-1, nitrocefin hydrolysis, epi-absorbance fluorescence | inhibition, % at 5.6 µM | hit rate 0.45% among 290,000;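 active = inhibition above the mean plus 3 SD of all compounds in the same screening run, cut at about 4.5% in these data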;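 note: 0% = IMP-1 with DMSO and 100% = DMSO wells lacking enzyme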
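System: purified IMP-1 / Input: IMP-1 dispensed at 0.2 nM / Medium: 50 mM HEPES pH 7.1, 50 µM ZnSO4, 0.05% Brij 35 / Timing: 15 min enzyme–compound preincubation, then 25 min nitrocefin reaction, 25 °C / Technique: plate fluorescence quenching by hydrolysis product, ex 480/em 530 nm / Repeats: singlicate testing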
VIM-2 confirm: VIM-2 inhibition, confirmation assay; shares compounds with IMP-1 inhibitor; purified VIM-2 enzyme, nitrocefin absorbance; inhibition, % at 5.6 µM; hit rate 73% among 200; in the data active = inhibition above about 8%;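 note: 0% = enzyme with vehicle and 100% = no enzyme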
TEM-1 counter: blocks E. coli TEM-1 beta-lactamase, VIM-2 IMP-1 counter-screen. shares compounds with IMP-1 inhibitor. nitrocefin absorbance inhibition. inhibition, % at 5.6 µM. hit rate 50% among 200; in the data active = inhibition above about 0.66%
IMP-1 confirm: confirmation of P. aeruginosa IMP-1 metallo-beta-lactamase inhibitors. shares compounds with IMP-1 inhibitor. AID 2189. inhibition, % at 5.6 µM. purified IMP-1 enzyme, absorbance substrate hydrolysis. hit rate 60% among 200; in the data active = inhibition above about 4.9%;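 note: 0% = enzyme with vehicle and 100% = vehicle without enzyme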
Starred values were filed as active, the others as inactive; · = no result given. Most compounds without a hit are left out; they make up all but 2.5% or so of the library.

SMILES | VIM-2 inhibitor | dFosB act | HTR2A ag | IMP-1 inhibitor | VIM-2 confirm | TEM-1 counter | IMP-1 confirm
Cc1ccc2[nH]cc(/C=C/c3cc[n+](C)cc3)c2c1 | 15* | 3 | -4 | 5.7* | 15* | 5.1* | 5.9*
O=C1/C(=C\c2cc(Cl)c(O)c(Cl)c2)SC(=S)N1Cc1ccccc1 | 18* | -6 | 2 | 18* | 18* | 54* | 14*
COc1cccc2c(O)c(-c3ccccc3)c(=O)[nH]c12 | · | · | 1 | · | · | · | ·
CC(C)(C)c1ccc(-c2c(C(=O)O)c(C(=O)O)c3n2CSC3)cc1 | 20* | -5 | 4 | 20* | 17* | -5 | 12*
C[C@@H](NC(=O)[C@@H]1Cc2ccccc2CN1)C(=O)Nc1ccc2c(c1)OCO2 | -2 | -5 | 0 | -4 | · | · | ·
C/C(=N\Nc1ncnc2sc(C)c(C)c12)c1ccccn1 | 14* | -25 | -1 | 13* | 38* | 7.1* | 4
COc1ccc(-c2nc(-c3ccc(NC(=O)c4ccc(Br)o4)cc3)no2)cc1OC | -2 | 12 | 11 | -4 | · | · | ·
COc1ccc(NC(=O)C2(C)CCN2CCc2ccccc2)cc1OC (stereo not drawn) | · | · | -4 | · | · | · | ·
C=CC#CC[N+]1(CC#Cc2ccccc2)CCOCC1 | 20* | -71 | 5 | 20* | 34* | -5 | -3
Cc1nn(C)c(C)c1N1C(=O)c2cccc3c(N)ccc(c23)C1=O | 31* | -3 | 2 | 35* | 42* | 55* | 38*
CCCCNC(=O)NCc1cnn(C)c1C | -2 | -4 | -2 | -1 | · | · | ·
Cc1ccc2nc3c(cc(C(=O)NCCCn4ccnc4)n3C)c(=O)n2c1 | 15* | 3 | 1 | 8.4* | 2 | -1 | -2
COc1ccc(/C=C/CN2CCN(Cc3ccc(F)cc3)C(CCO)C2)cc1 (stereo not drawn) | -3 | -11 | -6 | -2 | · | · | ·
O=C1C2C(C(=O)N1/N=C/c1cc([N+](=O)[O-])c(O)cc1O)C1C=CC2C12CC2 (stereo not drawn) | -3 | -3 | -5 | -3 | · | · | ·
CC(=O)N(c1cccc(C)c1)C1SC(=O)N(c2ccccc2)C1=O (stereo not drawn) | 8.3* | 3 | -3 | 12* | 9.0* | -5 | 18*
CN(CC(=O)Nc1ccc(Cl)cc1)S(=O)(=O)c1ccc2c(c1)n(C)c(=O)c(=O)n2C | -7 | 12 | -3 | -4 | · | · | ·
CCc1cc(=O)oc2cc(C)c(CN3CCCC3)c(O)c12 | 15* | -9 | -2 | 20* | 18* | -1 | 8.8*
Cc1ccc(-c2nnc3c4ccccc4c(C)nn23)cc1NC(=O)CN1CCOCC1 | -3 | · | · | -4 | · | · | ·
CCOc1ccc(-c2cc(C(=O)NCCCn3ccnc3)c3cc(Br)ccc3n2)cc1 | 17* | 13 | -4 | 33* | 21* | -2 | 41*
CC(C)n1cc(/C=N/Nc2ccc(Cl)c(C(=O)O)c2)c2ccccc21 | 10* | -6 | 5 | 35* | 8.0* | -4 | 28*
CN1CCN(S(=O)(=O)c2ccc(-c3ccc(Cl)cc3)cc2)CC1 | 11* | -17 | -7 | 42* | 4 | -4 | -3
NC(=O)C1CCN(C(=O)c2cc3ccccn3n2)CC1 | -3 | -1 | -1 | -5 | · | · | ·
CN(C)c1ccc(/C=C/C(=O)c2cc(Cl)ccc2O)cc1 | 15* | -27 | 5 | 20* | 24* | 35* | 22*
Cc1cccc(C)c1NC(=O)CN(C)CC(=O)N1CC(=O)Nc2ccccc21 | · | -9 | 2 | · | · | · | ·
OCC[C@@H]1C[C@H](O)[C@@H](O)[C@@]2(OCc3ccc4ccccc4c32)O1 | · | · | -2 | · | · | · | ·
Cc1nn(-c2ccc(F)cc2)c(Cl)c1/C=C(\CC(=O)O)c1nc2ccccc2s1 | 32* | 3 | 5 | 7.9* | 34* | -2 | 1
N#Cc1ccc(-c2nc3ccc(Cl)cn3c2Cc2ccccc2)cc1 | · | · | -1 | · | · | · | ·
COc1ccc(N2CCN(C(=O)Cc3coc4cc(C)ccc34)CC2)cc1 | 1 | -12 | 0 | -1 | · | · | ·
CC(=O)N1Cc2cc([N+](=O)[O-])ccc2Oc2ccccc21 | -1 | -12 | 0 | 1 | · | · | ·
Cc1cccnc1C(c1ccc(F)cc1)N(C)C(=O)C1CCN(CCOc2ccc(Cl)cc2Cl)CC1 (stereo not drawn) | · | · | 2 | · | · | · | ·
